In PMC3180826 (ACS chemical neuroscience, 2010):
Substitutions are numbered along the chain they refer to. Several values for one entry are separate records, joined by “and”; a condition that tells them apart may be missing. Equal entries are not always repeated.

Assays:
rM1 receptor = molecular target: T1, rM1 receptor (Rattus norvegicus, UniProt P08482); assay: Calcium mobilization assay, CHO-K1 cells stably expressing rM1; assay type: cell-based
T1 sequence (P08482 1-460): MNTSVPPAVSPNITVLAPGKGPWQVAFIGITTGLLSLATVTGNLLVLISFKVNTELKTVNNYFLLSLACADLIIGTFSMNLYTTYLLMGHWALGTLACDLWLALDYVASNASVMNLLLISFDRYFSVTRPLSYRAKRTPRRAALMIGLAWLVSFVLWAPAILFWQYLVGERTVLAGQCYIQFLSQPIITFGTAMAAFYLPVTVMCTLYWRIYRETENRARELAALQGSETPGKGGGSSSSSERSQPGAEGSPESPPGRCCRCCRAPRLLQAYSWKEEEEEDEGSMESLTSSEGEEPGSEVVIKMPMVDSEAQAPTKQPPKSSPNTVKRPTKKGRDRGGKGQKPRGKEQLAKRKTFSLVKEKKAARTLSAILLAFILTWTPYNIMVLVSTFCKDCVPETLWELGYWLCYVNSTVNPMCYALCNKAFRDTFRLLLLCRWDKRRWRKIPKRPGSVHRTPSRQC

hM3 = hM3 (Homo sapiens, UniProt P20309); assay: Calcium mobilization assay, agonist mode, M3; assay type: cell-based; conditions: up to 30 μM
Method in brief: (§1)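 CHO-K1 cells stably expressing hM2/Gqi5 or rM4/Gqi5 (6 × 10^4 cells/well), or hM3 or hM5 (5 × 10^4 cells/well), were cultured overnight at 37 °C in 5% CO2. Cells were loaded with 2 μM Fluo-4 AM for 1 h at 37 °C in HBSS with 20 mM HEPES and 2.5 mM probenecid, pH 7.4. Eight-point test compound concentration series were added at 19 s of a 130 s read. Calcium flux was read as fluorescence fold over basal.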

rM4 = molecular target: T2, rM4 (Rattus norvegicus, UniProt P08485); assay: Calcium mobilization assay, agonist mode, M4; assay type: cell-based; conditions: up to 30 μM
T2 sequence (P08485 1-478): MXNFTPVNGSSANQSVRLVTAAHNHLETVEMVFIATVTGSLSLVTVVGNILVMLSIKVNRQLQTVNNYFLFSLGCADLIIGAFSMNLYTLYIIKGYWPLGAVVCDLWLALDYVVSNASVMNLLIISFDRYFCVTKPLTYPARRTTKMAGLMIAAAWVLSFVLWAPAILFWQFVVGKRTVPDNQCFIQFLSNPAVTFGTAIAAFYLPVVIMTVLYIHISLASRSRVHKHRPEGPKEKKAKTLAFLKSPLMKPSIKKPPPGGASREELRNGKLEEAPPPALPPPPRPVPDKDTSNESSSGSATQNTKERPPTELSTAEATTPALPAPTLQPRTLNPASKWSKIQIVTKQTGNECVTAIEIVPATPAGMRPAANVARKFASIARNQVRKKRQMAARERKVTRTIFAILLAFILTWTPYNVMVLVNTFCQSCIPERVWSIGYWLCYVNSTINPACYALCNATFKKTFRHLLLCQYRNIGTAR
Method in brief: as §1

hM5 = molecular target: T3, hM5 (Homo sapiens, UniProt P08912); assay: Calcium mobilization assay, agonist mode, M5; assay type: cell-based; conditions: up to 30 μM
T3 sequence (P08912 1-532): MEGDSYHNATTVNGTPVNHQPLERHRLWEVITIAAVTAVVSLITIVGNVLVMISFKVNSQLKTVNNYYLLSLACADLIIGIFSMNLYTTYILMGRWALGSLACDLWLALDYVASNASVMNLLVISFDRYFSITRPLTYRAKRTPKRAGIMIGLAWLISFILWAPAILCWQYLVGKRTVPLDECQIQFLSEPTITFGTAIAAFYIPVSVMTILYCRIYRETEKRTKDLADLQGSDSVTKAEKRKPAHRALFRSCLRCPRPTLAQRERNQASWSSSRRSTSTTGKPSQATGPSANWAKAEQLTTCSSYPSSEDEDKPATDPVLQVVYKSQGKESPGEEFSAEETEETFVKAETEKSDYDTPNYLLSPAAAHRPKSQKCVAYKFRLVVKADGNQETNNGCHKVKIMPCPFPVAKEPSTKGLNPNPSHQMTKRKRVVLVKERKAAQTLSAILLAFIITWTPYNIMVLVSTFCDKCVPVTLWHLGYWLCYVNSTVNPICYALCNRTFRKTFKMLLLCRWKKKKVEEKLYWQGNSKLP
Method in brief: as §1

rM1 Y381A = molecular target: T4, rM1 Y381A (Rattus norvegicus, UniProt P08482, Y381A); assay: Calcium mobilization in rM1 Y381A; assay type: cell-based
T4 sequence (P08482 1-460 Y381A): T1 sequence (P08482 1-460) with Y381A

M3 = M3 (Homo sapiens, UniProt P20309); assay: [3H]-NMS competition binding, M3 CHO membranes; conditions: concentrations well above those required to fully activate M1
M5 = molecular target: T5, M5 (Homo sapiens, UniProt P08912); assay: [3H]-NMS competition binding, M5 CHO membranes; conditions: concentrations well above those required to fully activate M1
T5 sequence (P08912 1-532): T3 sequence (P08912 1-532)

Chain of hM3 (P20309 whole entry): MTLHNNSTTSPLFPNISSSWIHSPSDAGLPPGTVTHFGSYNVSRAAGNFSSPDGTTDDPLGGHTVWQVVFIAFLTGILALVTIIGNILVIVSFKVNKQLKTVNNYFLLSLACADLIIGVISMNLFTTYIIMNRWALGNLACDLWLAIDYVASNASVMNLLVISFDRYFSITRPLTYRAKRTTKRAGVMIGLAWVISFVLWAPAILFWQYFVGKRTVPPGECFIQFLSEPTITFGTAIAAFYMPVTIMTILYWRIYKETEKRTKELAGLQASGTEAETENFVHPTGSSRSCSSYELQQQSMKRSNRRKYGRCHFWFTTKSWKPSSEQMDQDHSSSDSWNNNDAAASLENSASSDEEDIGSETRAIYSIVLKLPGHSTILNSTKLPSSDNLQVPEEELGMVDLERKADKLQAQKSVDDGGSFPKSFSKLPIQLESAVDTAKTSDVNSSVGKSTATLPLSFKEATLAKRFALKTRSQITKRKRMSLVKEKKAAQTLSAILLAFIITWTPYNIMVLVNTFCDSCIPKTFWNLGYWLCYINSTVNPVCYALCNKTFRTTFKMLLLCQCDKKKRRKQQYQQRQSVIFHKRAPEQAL
Chain of M3 (P20309 whole entry): as above

## CCOC(=O)N1CCC(NCCNC(=O)c2ccccc2)CC1 [VU0184670, ethyl 4-(2-benzamidoethylamino)piperidine-1-carboxylate]
rM1 receptor
  EC50: 152 nM
rM1 receptor; rM1 CHO-K1, calcium mobilization
  ACh Max efficacy: 85 % ACh Max and 85.01 % ACh Max
rM1 receptor; rM1 cells, fixed increasing concentrations of atropine
  Schild analysis: shift of dose-response curve with increasing atropine: rightward shift with diminished efficacy
hM3
  agonist activity at M3: no activity
rM4
  agonist activity at M4: no activity
hM5
  agonist activity at M5: no activity
rM1 Y381A
  EC50: 304 ± 156 nM
rM1 Y381A; M1Y381A CHO cells vs WT M1 CHO cells
  potency at M1 Y381A compared with WT M1: potencies similar to those observed in WT M1 CHO cells
rM1 Y381A; rM1 Y381A cells
  rM1 Y381A AChmax (maximal efficacy): 63.25 % max
M3
  reduction of [3H]-NMS binding to M3: did not reduce
M5
  reduction of [3H]-NMS binding to M5: did not reduce
